From ChEMBL document CHEMBL1121508, “Synthesis of alpha-methylene-gamma-butyrolactones: a structure-activity relationship study of their allergenic power” (1980)

Key:
Type in all cases: functional
Cavia porcellus [1] = species on record: Cavia porcellus; assay: Average skin reaction in guinea pig sensitized to the sesquiterpene alantolactone
How it was run: (§1)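 Female guinea pigs (albino Hartley and Himalayan spotted Füllingsdorf), 300–500 g, sensitized by Klečak's method. The hapten was emulsified in Freund's complete adjuvant and injected intradermally into the shaved nuchal region on alternate days, five injections in all. Skin reactions at elicitation were scored up to 3 (erythema plus swelling well beyond the test area) and 4 (necrosis or ulceration). Irritation thresholds were first set on untreated animals by the same elicitation procedure.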

Cavia porcellus [2] = species on record: Cavia porcellus; assay: Average skin reaction in guinea pig sensitized to the sesquiterpene isoalantolactone; how it was run: as §1
Cavia porcellus [3] = species on record: Cavia porcellus; assay: Number of guinea pigs sensitized to the sesquiterpene isoalantolactone (out of 8 guinea pigs); how it was run: as §1; also: test concentration or dose not given here
Cavia porcellus [4] = species on record: Cavia porcellus; assay: Number of guinea pigs sensitized to alpha-methylene-gamma-butyrolactone (out of 10 guinea pigs); how it was run: as §1; also: test concentration or dose not given here
Cavia porcellus [5] = species on record: Cavia porcellus; assay: Number guinea pigs sensitized to the sesquiterpene alantolactone (out of 7 guinea pigs); how it was run: as §1; also: test concentration or dose not given here
Cavia porcellus [6] = species on record: Cavia porcellus; assay: Average skin reaction in guinea pig sensitized to alpha-methylene-gamma-butyrolactone; how it was run: as §1
Cavia porcellus [7] = species on record: Cavia porcellus; assay: Open Epicutaneous tests were performed on guinea pigs sensitized to alpha-methylene-gamma-butyrolactone; how it was run: as §1; also: test concentration or dose not given here
Cavia porcellus [8] = species on record: Cavia porcellus; assay: Average skin reaction in guinea pig sensitized to the sesquiterpene alantolactone (toxic); how it was run: as §1
Cavia porcellus [9] = species on record: Cavia porcellus; assay: Average skin reaction in guinea pig sensitized to the sesquiterpene isoalantolactone (toxic); how it was run: as §1
Cavia porcellus [10] = species on record: Cavia porcellus; assay: Average skin reaction in guinea pig sensitized to alpha-methylene-gamma-butyrolactone (toxic); how it was run: as §1
Cavia porcellus [11] = species on record: Cavia porcellus; assay: Average skin reaction in guinea pig sensitized to the sesquiterpene alantolactone*-toxic; how it was run: as §1

| SMILES | Average skin reaction (Cavia porcellus [1]) | Average skin reaction (Cavia porcellus [2]) | No. of sensitive (Cavia porcellus [3]) | No. of sensitive (Cavia porcellus [4]) | No. of sensitive (Cavia porcellus [5]) | Average skin reaction (Cavia porcellus [6]) | Average skin reaction (Cavia porcellus [7]) | Average skin reaction (Cavia porcellus [8]) | Average skin reaction (Cavia porcellus [9]) | Average skin reaction (Cavia porcellus [10]) | Average skin reaction (Cavia porcellus [11]) |
| --- | --- | --- | --- | --- | --- | --- | --- | --- | --- | --- | --- |
| C=C1C(=O)OC(c2ccccc2)(c2ccccc2)C1C(=O)OCC (centres undefined) | 0.1 | 0 | 0 | 0 | 1 | 0 |  |  |  |  |  |
| C=C1CC2(OC1=O)C1CCC(C1)C2(C)C (centres undefined) | 0.7 | 1.1 | 8 | 0 | 7 | 0 |  |  |  |  |  |
| C=C1CC(CC)(CC)OC1=O | 0.4 | 0.7 | 8 | 0 | 5 | 0 |  |  |  |  |  |
| C=C1CC(c2ccccc2)(c2ccccc2)OC1=O | 0.9 | 0.4 | 5 | 0 | 7 |  | 0 |  |  |  |  |
| C=C1C(=O)OC2CC3(C)CCCC(=O)C3CC12 (centres undefined) | 0.9 | 0.9 | 8 |  | 7 |  |  |  |  |  |  |
| C=C1CC2(CCCC3CCCCC32)OC1=O (centres undefined) | 1.4 | 1.4 | 8 | 0 | 7 | 0 |  |  |  |  |  |
| C=C1C(=O)OC2CC3(C)CCCC4(CO4)C3CC12 (centres undefined) | 0.7 | 1 | 8 |  | 7 |  |  |  |  |  |  |
| C=C1CC2(CCC(C(C)(C)C)CC2)OC1=O (centres undefined) | 0.8 | 1.1 | 8 | 1 | 6 | 0 |  |  |  |  |  |
| C=C1CC2(CCC3(CC2)CC(=C)C(=O)O3)OC1=O (centres undefined) | 0 | 0.1 | 1 | 0 | 0 | 0 |  |  |  |  |  |
| C=C1C(=O)OC2CCCCC12 (centres undefined) | 0.1 | 0.1 | 1 | 3 | 1 | 0.1 |  |  |  |  |  |
| C=C1CC2(OC1=O)C1CC3CC(C1)CC2C3 (centres undefined) | 0.8 | 0.8 | 8 | 2 | 6 | 0.1 |  |  |  |  |  |
| C=C1CC2(CC[C@@]3(C)C(CC[C@H]4[C@@H]5CC[C@H](C(C)CCCC(C)C)[C@@]5(C)CC[C@@H]43)C2)OC1=O (some centres undefined) | 0.1 | 0 | 0 | 0 | 1 | 0 |  |  |  |  |  |
| C=C1CC(C(C)(C)C)OC1=O (centres undefined) | 0.3 | 0.5 | 5 | 1 | 3 | 0.1 |  |  |  |  |  |
| C=C1C(=O)OC2C3CCC(C3)C12 (centres undefined) | 0.9 | 1 | 8 | 2 | 7 | 0.1 |  |  |  |  |  |
| C=C1CC(C)(c2ccccc2)OC1=O (centres undefined) |  |  | 8 | 5 | 7 |  |  | 1.1 | 1.3 | 0.4 |  |
| C=C1CC(C)(CC(C)(C)C)OC1=O (centres undefined) | 0.6 | 0.8 | 7 | 2 | 6 | 0.1 |  |  |  |  |  |
| C=C1CC2(CC3CCC2C3)OC1=O (centres undefined) | 0.3 | 0.2 | 4 | 0 | 4 | 0 |  |  |  |  |  |

| SMILES | Average skin reaction (Cavia porcellus [1]) | Average skin reaction (Cavia porcellus [2]) | No. of sensitive (Cavia porcellus [3]) | No. of sensitive (Cavia porcellus [4]) | No. of sensitive (Cavia porcellus [5]) | Average skin reaction (Cavia porcellus [6]) | Average skin reaction (Cavia porcellus [7]) | Average skin reaction (Cavia porcellus [8]) | Average skin reaction (Cavia porcellus [9]) | Average skin reaction (Cavia porcellus [10]) | Average skin reaction (Cavia porcellus [11]) |
| --- | --- | --- | --- | --- | --- | --- | --- | --- | --- | --- | --- |
| C=C1CC2(CCCc3ccccc32)OC1=O (centres undefined) |  |  | 8 | 10 | 7 | 0.9 |  | 1.7 | 2 |  |  |
| C=C1CC2(CC3CC4(CC(=C)C(=O)O4)CC3C2)OC1=O (centres undefined) | 0.2 | 0.2 | 3 | 1 | 2 | 0 |  |  |  |  |  |
| C=C1CC2(CCCCCCCCC2)OC1=O | 1.1 | 0.9 | 7 | 0 | 7 | 0 |  |  |  |  |  |
| C=C1CC2(CCCCCC2)OC1=O | 1.1 | 1.2 | 8 | 2 | 7 | 0.1 |  |  |  |  |  |
| C=C1CC(c2ccccc2)OC1=O (centres undefined) |  |  | 8 | 10 | 7 |  |  | 1.1 | 1.5 | 1.4 |  |
| C=C1CC(C)(CC)OC1=O (centres undefined) | 0.4 | 0.4 | 6 | 0 | 5 | 0 |  |  |  |  |  |
| C=C1CC(CC)OC1=O (centres undefined) |  |  |  | 0 |  | 0 |  |  |  |  |  |
| C=C1CC(C(C)C)(C(C)C)OC1=O |  | 0.5 | 6 | 0 | 6 | 0 |  |  |  |  | 0.6 |
| C=C1CC(C)OC1=O (centres undefined) | 0 | 0 | 0 | 7 | 0 | 0.6 |  |  |  |  |  |
| C=C1CC2(OC1=O)C(C)CCCC2C (centres undefined) | 1 | 1.7 | 8 | 0 | 7 | 0 |  |  |  |  |  |
| C=C1CC(CCCCCCCCCCC)OC1=O (centres undefined) |  |  | 8 | 10 | 7 |  |  | 0.9 | 1.2 | 1 |  |
| C=C1CC(C)(C)OC1=O | 0 | 0 | 0 | 6 | 0 | 0.5 |  |  |  |  |  |
| C=C1C(=O)OC2CC3(C)CCCC(C)C3=CC12 (centres undefined) | 3 | 2.1 | 8 | 0 | 7 | 0 |  |  |  |  |  |
| C=C1CC2(CCCC2)OC1=O | 0.2 | 0.1 | 1 | 0 | 2 | 0 |  |  |  |  |  |
| C=C1CC2(CCCCC2)OC1=O | 0.5 | 0.8 | 8 | 2 | 5 | 0.1 |  |  |  |  |  |
| C=C1C(=O)O[C@@H]2C[C@@]3(C)CCCC(=C)[C@@H]3C[C@H]12 [ISOALANTOLACTONE] | 1.4 | 1.4 | 8 | 0 | 7 | 0 |  |  |  |  |  |
| C=C1CCOC1=O [TULIPALINE A] | 0.1 |  |  | 10 | 1 | 1.9 |  |  |  |  |  |
